What was measured:
HCT-116 [1] = test: Cytotoxicity against human HCT-116 cells assessed as cell viability at 10 uM by CellTiter Glo luminescent assay relative to control; type: functional; conditions: read-out: Activity
Procedure, shortened: (§1)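 Single-concentration screen at 10 µM; percentage viability measured by CellTiter-Glo luminescent quantitation of ATP in metabolically active cells.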

HL-60 [2] = test: Cytotoxicity against human HL-60 cells assessed as cell viability at 10 uM by CellTiter Glo luminescent assay relative to control; type: functional; conditions: read-out: Activity; procedure, shortened: as §1
HL-60 [3] = test: Cytotoxicity against human HL-60 cells assessed as reduction in cell viability by CellTiter Glo luminescent assay; type: functional, cell-based
Procedure, shortened: (§2)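 CellTiter-Glo luminescent read-out of cellular ATP, taken as proportional to viable cell number; percentage viability measured and IC50 derived. MRC5 used as normal (non-cancer) line.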

HCT-116 [4] = test: Cytotoxicity against human HCT-116 cells assessed as reduction in cell viability by CellTiter Glo luminescent assay; type: functional, cell-based; procedure, shortened: as §2
PC-3 = test: Cytotoxicity against human PC-3 cells assessed as reduction in cell viability by CellTiter Glo luminescent assay; type: functional, cell-based; procedure, shortened: as §2
MRC5 = test: Cytotoxicity against human MRC5 cells assessed as reduction in cell viability by CellTiter Glo luminescent assay; type: cell-based; procedure, shortened: as §2
U-87 MG = test: Cytotoxicity against human U-87 MG cells assessed as reduction in cell viability by CellTiter Glo luminescent assay; type: functional, cell-based, U-87MG ATCC; procedure, shortened: as §2
MCF7 = test: Cytotoxicity against human MCF7 cells assessed as reduction in cell viability by CellTiter Glo luminescent assay; type: functional, cell-based; procedure, shortened: as §2
A549 = test: Cytotoxicity against human A549 cells assessed as reduction in cell viability by CellTiter Glo luminescent assay; type: functional, cell-based; procedure, shortened: as §2
[5] = Selectivity index, ratio of IC50 for human MRC5 cells to IC50 for human MCF7 cells by CellTiter Glo luminescent assay; type: toxicity; conditions: MRC5 cells versus MCF7 cells, read-out: Ratio IC50
Procedure, shortened: (§3)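 Safety ratio computed as IC50 in MRC5 normal cells divided by IC50 in the cancer line, both from CellTiter-Glo ATP-luminescence viability assays.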

[6] = Selectivity index, ratio of IC50 for human MRC5 cells to IC50 for human SK-OV-3 cells by CellTiter Glo luminescent assay; type: toxicity; conditions: MRC5 cells versus SK-OV-3 cells, read-out: Ratio IC50; procedure, shortened: as §3
[7] = Selectivity index, ratio of IC50 for human MRC5 cells to IC50 for human HL60 cells by CellTiter Glo luminescent assay; type: toxicity; conditions: MRC5 cells versus HL60 cells, read-out: Ratio IC50
[8] = Selectivity index, ratio of IC50 for human MRC5 cells to IC50 for human U-87 MG cells by CellTiter Glo luminescent assay; type: toxicity; conditions: MRC5 cells versus U-87 MG cells, read-out: Ratio IC50; procedure, shortened: as §3
[9] = Selectivity index, ratio of IC50 for human MRC5 cells to IC50 for human HCT-116 cells by CellTiter Glo luminescent assay; type: toxicity; conditions: MRC5 cells versus HCT-116 cells, read-out: Ratio IC50; procedure, shortened: as §3
[10] = Selectivity index, ratio of IC50 for human HL-60 cells to IC50 for human HCT-116 cells by CellTiter Glo luminescent assay; type: functional
[11] = Selectivity index, ratio of IC50 for human MRC5 cells to IC50 for human A549 cells by CellTiter Glo luminescent assay; type: toxicity; conditions: MRC5 cells versus A549 cells, read-out: Ratio IC50; procedure, shortened: as §3
SK-OV-3 = test: Cytotoxicity against human SK-OV-3 cells assessed as reduction in cell viability by CellTiter Glo luminescent assay; type: functional, cell-based; procedure, shortened: as §2
[12] = Selectivity index, ratio of IC50 for human MRC5 cells to IC50 for human PC-3 cells by CellTiter Glo luminescent assay; type: toxicity; conditions: MRC5 cells versus PC-3 cells, read-out: Ratio IC50; procedure, shortened: as §3

Row | Compound | viability at 10 µM (HCT-116 [1]) [%] | viability at 10 µM (HL-60 [2]) [%] | IC50 (HL-60 [3]) [nM] | further results
1 | C=C(CC)C(=O)c1ccc(OCC(=O)N2CCN(S(=O)(=O)c3ccc(OC)c(OC)c3)CC2)c(Cl)c1Cl | 89 | 100 |  | 
2 | C=C(CC)C(=O)c1ccc(OCC(=O)N2CCN(S(C)(=O)=O)CC2)c(Cl)c1Cl | 68 | 24 | 3390 | 
3 | C=C(CC)C(=O)c1ccc(OCC(=O)NC2CCN(S(=O)(=O)c3ccc(OC)cc3OC)CC2)c(Cl)c1Cl | 90 | 11 | 860 | 
4 | COc1cccc2c1C(=O)c1c(O)c3c(c(O)c1C2=O)C[C@@](O)(C(=O)CO)C[C@@H]3O[C@H]1C[C@H](N)[C@H](O)[C@H](C)O1 [DOXORUBICIN] |  |  | 10 | IC50 (HCT-116 [4]): 90 nM; IC50 (PC-3): 2 nM; IC50 (MRC5): 39 nM; IC50 (U-87 MG): 90 nM; IC50 (MCF7): 120 nM; IC50 (A549): 56 nM
5 | C=C(CC)C(=O)c1ccc(OCC(=O)NC2CCN(S(C)(=O)=O)CC2)c(Cl)c1Cl | 73 | 26 | 3330 | 
6 | C=C(CC)C(=O)c1ccc(OCC(=O)NC2CCN(S(=O)(=O)c3ccc(OC)c(OC)c3)CC2)c(Cl)c1Cl | 99 | 25 | 1310 | 
7 | C=C(CC)C(=O)c1ccc(OCC(=O)NCCNS(=O)(=O)c2cc(Cl)ccc2OC)c(Cl)c1Cl | 78 | 18 | 1600 | 
8 | C=C(CC)C(=O)c1ccc(OCC(=O)N2CCN(S(=O)(=O)c3ccc(C)cc3)CC2)c(Cl)c1Cl | 100 | 64 |  | 
9 | C=C(CC)C(=O)c1ccc(OCC(=O)NCCNS(=O)(=O)c2ccc(OC)cc2)c(Cl)c1Cl | 97 | 24 | 860 | 
10 | C=C(CC)C(=O)c1ccc(OCC(=O)NC2CCN(S(=O)(=O)c3cccc4cccnc34)CC2)c(Cl)c1Cl | 84 | 34 | 970 | 
11 | C=C(CC)C(=O)c1ccc(OCC(=O)NCCNS(=O)(=O)c2ccc(C)cc2)c(Cl)c1Cl | 100 | 17 | 2370 | 
12 | C=C(CC)C(=O)c1ccc(OCC(=O)NCCNS(=O)(=O)C2CCCCC2)c(Cl)c1Cl | 91 | 28 | 1340 | 
13 | C=C(CC)C(=O)c1ccc(OCC(=O)N2CCN(S(=O)(=O)c3ccc(OC)cc3)CC2)c(Cl)c1Cl | 21 | 17 | 590 | IC50 (HCT-116 [4]): 50 nM; selectivity ratio [5]: 1.78; IC50 (PC-3): 24 nM; selectivity ratio [6]: 0.45; selectivity ratio [7]: 0.16; selectivity ratio [8]: 0.48; IC50 (MRC5): 100 nM; selectivity ratio [9]: 2; Ratio IC50 [10]: 12; IC50 (U-87 MG): 207 nM; IC50 (MCF7): 56 nM; IC50 (A549): 64 nM; selectivity ratio [11]: 1.54; IC50 (SK-OV-3): 219 nM; selectivity ratio [12]: 4.03
14 | C=C(CC)C(=O)c1ccc(OCC(=O)NC2CCN(S(=O)(=O)c3ccc([N+](=O)[O-])cc3)CC2)c(Cl)c1Cl | 100 | 23 | 2470 | 

— ChEMBL document CHEMBL4673235, “Synthesis and biological evaluation of ethacrynic acid derivatives bearing sulfonamides as potent anti-cancer agents” (Bioorg Med Chem Lett, 2020)
